Tests used:
[1] = biological target: Tyrosine-protein kinase ABL1 (Homo sapiens) (UniProt P00519); assay: Inhibition of ABL1 at 1 uM
In short: (§1)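 Ambit KINOMEscan screen at a single concentration across a 250–400 kinase panel, recorded as percent inhibition. Selectivity was expressed as S(90), the fraction of kinases inhibited >90%.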

[2] = biological target: T1, Atypical kinase COQ8B, mitochondrial (Homo sapiens) (UniProt Q96D53); assay: Inhibition of ADCK4 at 1 uM; in short: as §1
T1 sequence (whole entry): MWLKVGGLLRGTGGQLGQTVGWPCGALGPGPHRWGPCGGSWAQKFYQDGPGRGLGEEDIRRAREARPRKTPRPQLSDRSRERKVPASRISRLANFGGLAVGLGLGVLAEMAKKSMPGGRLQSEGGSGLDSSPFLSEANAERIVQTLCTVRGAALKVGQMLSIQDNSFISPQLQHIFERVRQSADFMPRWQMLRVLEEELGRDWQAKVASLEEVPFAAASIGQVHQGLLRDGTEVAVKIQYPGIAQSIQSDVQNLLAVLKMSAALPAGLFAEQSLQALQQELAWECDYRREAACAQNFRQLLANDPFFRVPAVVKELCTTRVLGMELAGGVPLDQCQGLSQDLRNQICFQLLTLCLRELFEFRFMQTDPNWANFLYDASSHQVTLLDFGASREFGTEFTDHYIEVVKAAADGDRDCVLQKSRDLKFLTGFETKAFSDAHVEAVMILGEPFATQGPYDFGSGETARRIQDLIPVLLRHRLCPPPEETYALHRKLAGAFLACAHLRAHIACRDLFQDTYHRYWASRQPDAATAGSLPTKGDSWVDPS

[3] = biological target: T2, Mitogen-activated protein kinase kinase kinase 6 (Homo sapiens) (UniProt O95382); assay: Inhibition of ASK2 at 1 uM
T2 sequence (whole entry): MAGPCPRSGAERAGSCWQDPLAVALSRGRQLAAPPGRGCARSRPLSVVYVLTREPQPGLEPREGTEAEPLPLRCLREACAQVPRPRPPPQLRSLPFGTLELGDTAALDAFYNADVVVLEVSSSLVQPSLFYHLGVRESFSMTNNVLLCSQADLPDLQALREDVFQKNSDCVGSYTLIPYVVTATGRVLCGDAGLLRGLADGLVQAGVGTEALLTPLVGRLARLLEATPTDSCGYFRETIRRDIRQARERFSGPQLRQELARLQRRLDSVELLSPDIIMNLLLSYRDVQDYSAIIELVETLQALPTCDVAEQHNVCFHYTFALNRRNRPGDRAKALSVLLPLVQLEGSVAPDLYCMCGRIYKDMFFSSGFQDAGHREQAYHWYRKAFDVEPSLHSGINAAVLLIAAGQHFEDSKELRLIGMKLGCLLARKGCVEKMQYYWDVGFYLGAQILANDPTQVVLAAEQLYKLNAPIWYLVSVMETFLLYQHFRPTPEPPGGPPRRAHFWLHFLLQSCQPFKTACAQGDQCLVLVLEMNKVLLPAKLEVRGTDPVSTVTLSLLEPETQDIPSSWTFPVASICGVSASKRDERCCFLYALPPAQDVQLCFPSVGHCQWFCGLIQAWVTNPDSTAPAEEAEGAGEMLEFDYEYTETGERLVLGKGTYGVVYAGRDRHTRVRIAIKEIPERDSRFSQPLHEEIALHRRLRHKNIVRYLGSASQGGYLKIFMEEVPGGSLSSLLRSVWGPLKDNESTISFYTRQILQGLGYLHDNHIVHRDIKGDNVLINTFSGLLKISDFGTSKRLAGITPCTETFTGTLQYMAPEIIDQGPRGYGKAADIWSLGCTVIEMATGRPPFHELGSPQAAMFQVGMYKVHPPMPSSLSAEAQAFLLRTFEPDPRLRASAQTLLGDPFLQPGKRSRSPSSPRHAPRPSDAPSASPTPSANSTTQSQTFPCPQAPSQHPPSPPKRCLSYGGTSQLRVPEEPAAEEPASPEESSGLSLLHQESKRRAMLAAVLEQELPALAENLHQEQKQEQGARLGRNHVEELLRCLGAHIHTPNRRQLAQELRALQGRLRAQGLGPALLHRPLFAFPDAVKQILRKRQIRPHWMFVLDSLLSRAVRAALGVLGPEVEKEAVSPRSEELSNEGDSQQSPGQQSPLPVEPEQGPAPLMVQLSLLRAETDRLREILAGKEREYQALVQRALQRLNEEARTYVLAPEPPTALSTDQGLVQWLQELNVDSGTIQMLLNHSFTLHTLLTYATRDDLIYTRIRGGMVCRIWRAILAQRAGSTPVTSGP

[4] = biological target: Dual specificity tyrosine-phosphorylation-regulated kinase 1B (Homo sapiens) (UniProt Q9Y463); assay: Inhibition of DYRK1B at 1 uM
Sequence of Dual specificity tyrosine-phosphorylation-regulated kinase 1B (Homo sapiens) (Q9Y463 whole entry, looked up): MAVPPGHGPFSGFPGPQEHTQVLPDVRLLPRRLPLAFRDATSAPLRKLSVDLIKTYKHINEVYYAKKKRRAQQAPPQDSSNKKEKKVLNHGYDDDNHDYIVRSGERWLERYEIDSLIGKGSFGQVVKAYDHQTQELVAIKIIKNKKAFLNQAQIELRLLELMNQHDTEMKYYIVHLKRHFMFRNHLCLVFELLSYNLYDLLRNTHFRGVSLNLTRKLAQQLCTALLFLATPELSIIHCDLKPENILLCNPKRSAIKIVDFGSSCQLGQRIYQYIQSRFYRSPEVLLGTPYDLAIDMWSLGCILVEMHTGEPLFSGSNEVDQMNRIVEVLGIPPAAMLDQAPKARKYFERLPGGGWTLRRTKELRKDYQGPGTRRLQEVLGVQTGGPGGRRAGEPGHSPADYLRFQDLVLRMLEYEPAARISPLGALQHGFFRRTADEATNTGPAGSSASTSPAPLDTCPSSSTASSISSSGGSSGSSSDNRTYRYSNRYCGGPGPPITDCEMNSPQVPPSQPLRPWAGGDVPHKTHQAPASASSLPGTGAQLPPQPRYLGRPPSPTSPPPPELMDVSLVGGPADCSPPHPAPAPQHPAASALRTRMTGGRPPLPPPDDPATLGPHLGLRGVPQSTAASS

[5] = biological target: Serine/threonine-protein kinase/endoribonuclease IRE1 (Homo sapiens) (UniProt O75460); assay: Inhibition of ERN1 at 1 uM
Sequence of Serine/threonine-protein kinase/endoribonuclease IRE1 (Homo sapiens) (O75460 19-977 limits assumed): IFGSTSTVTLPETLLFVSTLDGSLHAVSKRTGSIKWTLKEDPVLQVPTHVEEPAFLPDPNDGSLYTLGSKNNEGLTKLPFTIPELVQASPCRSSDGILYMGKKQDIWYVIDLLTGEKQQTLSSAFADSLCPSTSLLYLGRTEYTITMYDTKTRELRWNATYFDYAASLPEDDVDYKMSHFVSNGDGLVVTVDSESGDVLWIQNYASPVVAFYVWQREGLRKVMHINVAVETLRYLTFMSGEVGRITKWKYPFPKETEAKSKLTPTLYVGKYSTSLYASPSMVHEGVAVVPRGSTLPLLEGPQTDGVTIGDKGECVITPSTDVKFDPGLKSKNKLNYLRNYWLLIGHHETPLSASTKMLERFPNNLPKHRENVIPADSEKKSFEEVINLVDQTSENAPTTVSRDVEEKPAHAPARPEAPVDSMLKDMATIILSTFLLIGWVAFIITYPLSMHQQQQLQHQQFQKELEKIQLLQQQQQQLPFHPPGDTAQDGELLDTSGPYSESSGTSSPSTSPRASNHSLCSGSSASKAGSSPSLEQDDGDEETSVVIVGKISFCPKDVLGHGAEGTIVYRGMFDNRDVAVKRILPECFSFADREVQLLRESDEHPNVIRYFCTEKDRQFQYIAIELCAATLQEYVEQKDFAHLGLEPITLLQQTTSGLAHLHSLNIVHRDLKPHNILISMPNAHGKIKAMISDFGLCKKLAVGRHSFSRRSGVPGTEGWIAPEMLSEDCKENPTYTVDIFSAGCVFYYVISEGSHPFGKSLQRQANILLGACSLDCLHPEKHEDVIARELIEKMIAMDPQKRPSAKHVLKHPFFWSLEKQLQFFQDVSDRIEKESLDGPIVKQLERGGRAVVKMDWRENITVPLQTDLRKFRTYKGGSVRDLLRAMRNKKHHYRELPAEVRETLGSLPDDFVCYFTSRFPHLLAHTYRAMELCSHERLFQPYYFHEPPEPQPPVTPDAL

[6] = biological target: ALK tyrosine kinase receptor (Homo sapiens, UniProt Q9UM73); assay: Inhibition of ALK phosphorylation in human Karpas-299 cells by immunoblotting and ELISA; assay type: cell-based
Sequence of ALK tyrosine kinase receptor (Q9UM73 whole entry): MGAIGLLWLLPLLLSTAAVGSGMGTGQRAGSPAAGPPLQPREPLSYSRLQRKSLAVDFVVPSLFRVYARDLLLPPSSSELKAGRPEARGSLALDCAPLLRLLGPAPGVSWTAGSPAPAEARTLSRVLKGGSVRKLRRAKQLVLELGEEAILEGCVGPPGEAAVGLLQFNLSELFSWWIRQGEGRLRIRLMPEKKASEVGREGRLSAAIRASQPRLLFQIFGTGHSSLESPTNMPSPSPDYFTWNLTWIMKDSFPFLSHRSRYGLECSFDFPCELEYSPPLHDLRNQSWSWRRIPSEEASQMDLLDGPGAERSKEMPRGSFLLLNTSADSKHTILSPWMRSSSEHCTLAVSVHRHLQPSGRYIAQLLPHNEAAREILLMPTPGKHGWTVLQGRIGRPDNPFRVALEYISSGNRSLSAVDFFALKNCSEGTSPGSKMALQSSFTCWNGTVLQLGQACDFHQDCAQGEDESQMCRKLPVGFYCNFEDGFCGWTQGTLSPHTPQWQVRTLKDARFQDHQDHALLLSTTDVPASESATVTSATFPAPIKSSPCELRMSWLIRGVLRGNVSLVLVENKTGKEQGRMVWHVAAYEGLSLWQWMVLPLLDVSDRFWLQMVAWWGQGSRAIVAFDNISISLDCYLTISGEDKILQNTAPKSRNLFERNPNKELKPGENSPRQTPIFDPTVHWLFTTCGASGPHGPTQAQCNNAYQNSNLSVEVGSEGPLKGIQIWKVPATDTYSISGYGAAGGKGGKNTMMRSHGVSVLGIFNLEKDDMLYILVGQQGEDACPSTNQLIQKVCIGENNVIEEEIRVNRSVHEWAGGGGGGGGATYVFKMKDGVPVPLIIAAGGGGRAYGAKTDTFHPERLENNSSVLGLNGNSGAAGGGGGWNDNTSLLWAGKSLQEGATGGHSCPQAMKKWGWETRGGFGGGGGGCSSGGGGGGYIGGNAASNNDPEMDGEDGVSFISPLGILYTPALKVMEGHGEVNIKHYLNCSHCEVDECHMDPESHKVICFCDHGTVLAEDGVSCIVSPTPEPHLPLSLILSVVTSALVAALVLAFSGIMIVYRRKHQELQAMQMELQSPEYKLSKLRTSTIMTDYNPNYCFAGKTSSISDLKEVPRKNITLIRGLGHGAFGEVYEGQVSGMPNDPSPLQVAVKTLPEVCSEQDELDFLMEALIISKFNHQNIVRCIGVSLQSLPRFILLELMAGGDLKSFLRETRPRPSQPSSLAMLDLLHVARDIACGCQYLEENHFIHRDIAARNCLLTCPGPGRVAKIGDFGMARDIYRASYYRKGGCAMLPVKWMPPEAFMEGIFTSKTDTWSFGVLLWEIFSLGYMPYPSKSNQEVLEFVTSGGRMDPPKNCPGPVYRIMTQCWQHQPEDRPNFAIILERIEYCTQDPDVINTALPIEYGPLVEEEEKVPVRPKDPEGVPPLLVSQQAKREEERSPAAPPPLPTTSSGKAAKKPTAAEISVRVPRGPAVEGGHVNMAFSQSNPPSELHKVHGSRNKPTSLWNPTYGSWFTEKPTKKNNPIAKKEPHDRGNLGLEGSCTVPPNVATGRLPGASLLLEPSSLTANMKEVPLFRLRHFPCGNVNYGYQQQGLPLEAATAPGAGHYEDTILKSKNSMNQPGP
In short: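 Karpas-299 cells were treated with compound, then lysed in Tris pH 7.5 / 1% Triton X-100 buffer containing phosphatase and protease inhibitors, briefly sonicated and cleared. For immunoblots, SDS–PAGE was probed with phospho-NPM-ALK(Y664) or total ALK antibodies and bands were quantified by ECL. For ELISA, lysates were captured overnight at 4 °C on anti-ALK, detected with anti-phospho-ALK(Y664) plus AP secondary, and read by 4-MeUP fluorescence.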

Sequence of Tyrosine-protein kinase ABL1 (Homo sapiens) (P00519 whole entry): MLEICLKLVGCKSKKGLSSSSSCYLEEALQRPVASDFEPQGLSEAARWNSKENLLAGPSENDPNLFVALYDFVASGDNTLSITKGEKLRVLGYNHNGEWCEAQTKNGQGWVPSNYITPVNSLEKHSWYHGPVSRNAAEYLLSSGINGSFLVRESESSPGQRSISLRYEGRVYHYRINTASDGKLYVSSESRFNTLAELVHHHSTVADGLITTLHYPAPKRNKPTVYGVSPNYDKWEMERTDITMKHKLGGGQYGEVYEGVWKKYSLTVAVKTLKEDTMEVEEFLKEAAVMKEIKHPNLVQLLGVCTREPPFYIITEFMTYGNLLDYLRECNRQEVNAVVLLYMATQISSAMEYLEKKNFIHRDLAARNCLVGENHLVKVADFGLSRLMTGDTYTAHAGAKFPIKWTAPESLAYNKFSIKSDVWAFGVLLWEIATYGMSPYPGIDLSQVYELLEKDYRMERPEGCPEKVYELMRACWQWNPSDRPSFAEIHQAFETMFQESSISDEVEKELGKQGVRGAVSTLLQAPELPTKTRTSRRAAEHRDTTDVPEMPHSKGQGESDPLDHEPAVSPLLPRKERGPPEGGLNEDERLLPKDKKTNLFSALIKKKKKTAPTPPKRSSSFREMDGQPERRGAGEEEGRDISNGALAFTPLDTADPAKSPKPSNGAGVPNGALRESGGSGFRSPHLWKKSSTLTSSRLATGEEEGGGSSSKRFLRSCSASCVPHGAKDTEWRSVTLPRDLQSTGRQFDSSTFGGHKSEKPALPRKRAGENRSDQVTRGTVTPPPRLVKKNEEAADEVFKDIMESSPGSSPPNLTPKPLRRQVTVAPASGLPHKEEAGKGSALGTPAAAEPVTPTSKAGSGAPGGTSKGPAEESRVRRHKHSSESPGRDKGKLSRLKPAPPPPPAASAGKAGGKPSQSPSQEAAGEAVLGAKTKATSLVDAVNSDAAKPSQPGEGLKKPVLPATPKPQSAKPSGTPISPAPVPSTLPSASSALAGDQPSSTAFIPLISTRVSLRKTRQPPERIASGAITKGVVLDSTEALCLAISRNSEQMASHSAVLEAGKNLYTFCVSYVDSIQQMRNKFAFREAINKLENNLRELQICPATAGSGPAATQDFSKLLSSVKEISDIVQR

| Structure (SMILES) | inhibition [1] [%] | inhibition [2] [%] | inhibition [3] [%] | inhibition [4] [%] | inhibition [5] [%] | IC50 [6] [µM] |
| --- | --- | --- | --- | --- | --- | --- |
| CN1CCN(c2ccc(-c3cnc4c(c3)N(Cc3cc(Cl)ccc3Cl)CCN4)cn2)CC1 | < 50 | < 50 | < 50 | < 50 | < 50 |  |
| CN1CCN(c2ccc(-c3cnc4c(c3)N(Cc3cc(Cl)ccc3C(F)(F)F)CCN4)cn2)CC1 | < 50 | < 50 | < 50 | < 50 | < 50 |  |
| COC1CCN(C(=O)c2ccc(-c3cnc4c(c3)N(Cc3cc(Cl)ccc3C(F)(F)F)CCN4)cc2)CC1 | < 50 | < 50 | < 50 |  |  | 0.45 |
| O=C(c1ccc(-c2cnc3c(c2)N(Cc2cc(Cl)ccc2C(F)(F)F)CCN3)cc1)N1CCC(N2CCCC2)CC1 | < 50 | < 50 | < 50 |  |  | 0.25 |
| CN1CCN(c2ccc(-c3cnc4c(c3)N(Cc3cc(F)ccc3F)CCN4)cn2)CC1 | 59 | < 50 | < 50 | < 50 | < 50 | 0.2 |

The next lines start with the values.

| inhibition [1] [%] | inhibition [2] [%] | inhibition [3] [%] | inhibition [4] [%] | inhibition [5] [%] | IC50 [6] [µM] | Structure (SMILES) |
| --- | --- | --- | --- | --- | --- | --- |
| < 50 | < 50 |  |  |  |  | O=C(c1ccc(-c2cnc3c(c2)N(Cc2cc(Cl)ccc2C(F)(F)F)CCN3)cc1)N1CCCCC1 |
| < 50 | < 50 | < 50 | < 50 | < 50 | 0.15 | FC(F)(F)c1ccc(Cl)cc1CN1CCNc2ncc(-c3ccnc(N4CCNCC4)c3)cc21 |
| < 50 | < 50 | < 50 | < 50 | < 50 | 0.25 | CC(=O)N1CCN(c2cc(-c3cnc4c(c3)N(Cc3cc(Cl)ccc3C(F)(F)F)CCN4)ccn2)CC1 |
| < 50 | < 50 |  |  |  |  | O=C(O)c1ccc(-c2cnc3c(c2)N(Cc2cc(Cl)ccc2C(F)(F)F)CCN3)cc1 |
| 84 | < 50 | < 50 | < 50 | < 50 |  | CN1CCN(c2ccc(-c3cnc4c(c3)N(Cc3c(F)ccc(F)c3Cl)CCN4)cn2)CC1 |

From ChEMBL document CHEMBL1165965, “Synthesis and structure-activity relationships of 1,2,3,4-tetrahydropyrido[2,3-b]pyrazines as potent and selective inhibitors of the anaplastic lymphoma kinase” (Bioorg Med Chem, 2010)
